Source: PubChem BioAssay (Broad Institute)
A selection: hits, their analogues and other compounds. The true share with any hit is near 3.4%.
AF4-AF9 inh: blocks AF4 peptide binding to human AF9 | inhibition, % at 10 µM | AID 651704 | 0.47% of 350,000 active | P42568 | AlphaScreen, biotin-AF4 peptide binding to FLAG-AF9;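 active means every replicate reaching a set inhibition limit, whatever the replicate mean, cut at about 25% in these data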;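 further: 0% = plate neutral control median and 100% = total signal loss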
E-selectin induc: induces E-selectin expression in human endothelial cells; P16581; HUVEC E-selectin immunofluorescence imaging; normalized: neutral wells 0, TNF-alpha wells 100; activation, % at 7.58 µM; 0.37% of 260,000 active; AID 686992;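 active means mean E-selectin-positive cell signal at least 10% of the positive control, reached in at least 60% of replicates, without over 20% cell loss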
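Assay system: HUVEC primary endothelial cells. Input: 3,000 HUVEC seeded per well. Doses: one compound dose added by pin transfer. Read-out basis: % PE-positive cells. Benchmarks: TNF-alpha high, DMSO low. Detection: immunofluorescence imaging. Buffer or medium: EGM-2, gelatin.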
ERAP1 inh: ERAP1 (human) enzyme inhibition. Q9NZ08. recombinant ERAP1, Leu-AMC fluorescence, 60 min. inhibition, % at 10.7 µM. 0.15% of 340,000 active. AID 652197;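 active means mean replicate inhibition of at least 30%, or all replicates individually reaching that 30% level; inactive means mean below 30% and not every replicate reaching it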;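 further: 0% = neutral control wells and 100% = L-leucinethiol positive control wells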
Ecoli rRNA inh: selective bacterial rRNA inhibition in E. coli. E. coli WT GFP vs humanized-ribosome RFP mutants, fluorescence, 24 h; stronger effect = lower value; DMSO median 0, no signal -100. GFP signal change (wild-type ribosome), % (concentration not given with the values). 1.6% of 350,000 active. AID 720706;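 active means significant combined selectivity score with lowered wild-type GFP, culture density cut under 30%, mutant RFP and density less affected; inactive means any of these conditions unmet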
S100A4 MyoIIA: blocks human S100A4 binding to myosin IIA peptide. S100A4/TAMRA-MyoIIA peptide fluorescence polarization. 0.14% of 360,000 active. inhibition, % at 10.7 µM. P26447;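 active means mean inhibition of at least 70% across replicates, with every replicate also reaching that level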
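Material: S100A4 monomer protein / Buffer or medium: 50 mM HEPES pH 7.2, 10 mM CaCl2, 100 mM KCl / Times: 5 min incubation before reading / Benchmarks: neutral control DMSO, positive control TFP / Reagent: labelled myosin peptide probe, 5 nM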
SIRT5 block: sirtuin-5 (human) deacylase inhibition. Q9NXA8. Purified SirT5, succinyl-peptide AMC, trypsin-coupled fluorescence. inhibition, % at 15 µM. 1.1% of 330,000 active; in the data active means inhibition above about 15%
* = called active by the depositor; . = not tested or not shown.

SMILES	AF4-AF9 inh	E-selectin induc	ERAP1 inh	Ecoli rRNA inh	S100A4 MyoIIA	SIRT5 block
CCOc1ccc(NC(=O)CSc2nnc(-c3ccco3)n2N)cc1	0	.	2	0	12	-2
COc1ccccc1-c1ccc2c(c1)O[C@H](CN(C)S(=O)(=O)c1ccccc1)[C@@H](C)CN([C@@H](C)CO)S2(=O)=O	0	0	2	-3	5	20*
C[C@@H]1CN([C@H](C)CO)C(=O)c2cccc(NC(=O)c3nc4ccccc4s3)c2O[C@@H]1CN(C)C(=O)NC1CCCCC1	6	-1	-3	-12	29	34*
O=C1/C(=C/c2cccs2)SC(=S)N1NS(=O)(=O)c1ccccc1	-2	.	3	-27*	-2	6
COc1ccc(C(=O)Nc2ccc3nc(C)sc3c2)cc1OC	-1	.	5	-20*	3	-1
C[C@H](CO)N1C[C@H](C)[C@@H](CN(C)C(=O)Nc2ccc(C(F)(F)F)cc2)OCCCC[C@H](C)Oc2ccc(NS(=O)(=O)c3ccc(Cl)cc3)cc2C1=O	-3	2	-1	-4	-25	0
CCOC(=O)N1CCN(C(=O)/C(=C/c2cccs2)NC(=O)c2cccs2)CC1	0	.	6	16	-2	17*
COc1ccccc1CCNC(=O)CSc1ccc(-c2cccs2)nn1	0	0	-2	-12	0	3
O=C(Nc1ccccc1)c1cccc(Cn2cc(C(F)(F)F)ccc2=O)c1	-4	1	.	2	-3	24*
COc1ccc(NC(=O)Nc2ccc3c(c2)C(=O)N([C@H](C)CO)C[C@@H](C)[C@H](CN(C)Cc2ccc4c(c2)OCO4)OCCCC[C@@H](C)O3)cc1	27*	1	2	7	7	3
C[C@H](CO)N1C[C@H](C)[C@H](CN(C)Cc2ccncc2)Oc2c(NC(=O)C3CC3)cccc2C1=O	-5	-1	-4	3	126*	2
O=[N+]([O-])c1ccc(N/N=C/C=C/c2ccco2)cc1	0	0	.	-40*	-3	.
CC1CCCN(C(=O)Nc2ccc(Br)cc2Cl)C1 (centres undefined)	-3	0	-4	1	7	3
COc1ccc(C)c2sc(NC(=O)CCS(=O)(=O)c3ccccc3)nc12	5	.	3	-31*	-1	-3
O=C(c1cccnc1)N1CCCCN2[C@H](C1)[C@H](c1ccc(C#Cc3ccccn3)cc1)[C@@H]2CO	25*	0	1	-1	-5	0
CN=c1scc(-c2ccco2)n1/N=C/c1ccc(O)c(O)c1	26*	.	1	-12	-2	-1
COc1ccc(S(=O)(=O)Nc2ccc3c(c2)C(=O)N([C@@H](C)CO)C[C@H](C)[C@H](CN(C)Cc2ccc(Oc4ccccc4)cc2)O3)cc1	1	0	-1	5	-15	38*
C/C=C/c1ccc([C@@H]2[C@H](CO)N(CCC(F)(F)F)C23CN(C(C)=O)C3)cc1	.	.	.	0	.	.
O=C(/C=C/c1cccs1)Nc1ccncc1	-18	-1	-1	9	10	35*
COc1ccc(CC(=O)NC(C)c2nnc(SCCOc3ccc(OC)cc3)n2C)cc1 (centres undefined)	.	.	-4	-10	-1	29*
Cc1cc(C)cc(OCCNC(=O)c2cc(S(=O)(=O)N3CCOCC3)ccc2F)c1	-1	1	-6	-1	1	17*
CN(CC(=O)Nc1ccc(Cl)c(C(F)(F)F)c1)C(=O)c1cc(=O)c2ccccc2o1	-1	0	1	3	6	22*
CCOc1ccccc1OCCCC(=O)N1CCN(S(=O)(=O)c2ccccc2C#N)CC1	-9	3	-1	-1	0	0
Cc1ccc(S(=O)(=O)Nc2ccc3c(c2)CC(=O)N([C@@H](C)CO)C[C@@H](C)[C@@H](CN(C)CC2CCCCC2)O3)cc1	3	0	0	5	17	14
C[C@@H]1CN([C@@H](C)CO)S(=O)(=O)c2ccc(-c3cccc(C#N)c3)cc2O[C@@H]1CN(C)CC1CC1	2	0	8	0	15	2
NC(=O)C1CCN(C2=C(NS(=O)(=O)c3ccccc3)C(=O)c3ccccc3C2=O)CC1	13	.	1	1	-1	-15
C[C@H]1CC=CC[C@H](c2ccc(F)cc2)NC(=O)[C@H](C)N(C)C(=O)c2ccccc2O1 (mixture of isomers)	.	.	.	0	.	.
